Screens: PubChem, NMMLSC
Efflux pump mplx: antifungal efflux pump inhibition, Nile Red retention | AID 485275 | inhibition, % at 10 µM | S. cerevisiae Candida pump triplex | hit rate 0.44% among 330,000;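 active = plate passing quality check with inhibition over a set limit, or well fluorescence over plate mean plus 4 SD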;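 note: Nile Red retained in pooled yeast measured as flow cytometry median fluorescence; 0% = buffer negative control and 100% = Enniatin B positive control; higher means more Nile Red kept so more efflux inhibition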
ABCG2 block: human ABCG2 inhibition, ABCB1 as counter-screen | hit rate 0.1% among 190,000 | inhibition, % at 6.6 µM | IgMXP3 cells, JC-1 efflux, flow cytometry | Q9UNQ0 | AID 1325;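 active = inhibition above 80%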;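 note: 0% = DMSO and 100% = nicardipine control wells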
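Test system: ABCG2 IgMXP3 and barcoded ABCB1 CCRF-Adr cell mix; Schedule: cells with compound and JC-1, 10 min at 25 °C, rotating, no wash; Technique: flow cytometry of retained JC-1 fluorescence; Measure: % inhibition of efflux relative to nicardipine and DMSO; Controls: nicardipine high and DMSO low controls.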
MEKK3 PB1 HTS: modulators (inhibitors or enhancers) of MEK5 binding to human MEKK3 PB1 domain. Q99759. bead-based flow cytometry, Alexa488-MEK5 binding to MEKK3; actives lie on both sides; 0 = blocked by unlabeled MEK5, 100 = vehicle. binding response (% of control), % at 10 µM. hit rate 1.4% among 290,000. AID 1529;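 active = binding response more than 3 SD above or below the average of its plate-row segment, actives on both sides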;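 note: Alexa488 bead fluorescence after subtracting the streptavidin-only scavenger bead signal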
MEKK2 WT-MEK5: raises or lowers MEK5 binding to wildtype human MEKK2 PB1 domain. hit rate 1.1% among 290,000. binding response (% of control), % at 10 µM. bead flow cytometry, Alexa488-MEK5 binding to MEKK2 WT; actives lie on both sides; in the data active = binding response below about 67% or above about 130%
MEKK2mut PB1 HTS: signal of MEK5 binding to mutant human MEKK2 PB1 domain; bead flow cytometry, Alexa488-MEK5 binding to MEKK2 mutant; percent response, % at 10 µM; hit rate 0.35% among 290,000; AID 1530; in the data active = percent response above about 24%, passing the limit was not always enough
ABCB1 block: human ABCB1 inhibition, ABCG2 as counter-screen; P08183; CCRF-Adr cells, JC-1 efflux, flow cytometry; inhibition, % at 6.6 µM; hit rate 0.067% among 190,000; in the data active = inhibition above about 40%;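 note: 0% = vehicle and 100% = reference inhibitor; higher value means more JC-1 retained so stronger ABCB1 efflux block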
Target sequence (P08183 whole entry, looked up): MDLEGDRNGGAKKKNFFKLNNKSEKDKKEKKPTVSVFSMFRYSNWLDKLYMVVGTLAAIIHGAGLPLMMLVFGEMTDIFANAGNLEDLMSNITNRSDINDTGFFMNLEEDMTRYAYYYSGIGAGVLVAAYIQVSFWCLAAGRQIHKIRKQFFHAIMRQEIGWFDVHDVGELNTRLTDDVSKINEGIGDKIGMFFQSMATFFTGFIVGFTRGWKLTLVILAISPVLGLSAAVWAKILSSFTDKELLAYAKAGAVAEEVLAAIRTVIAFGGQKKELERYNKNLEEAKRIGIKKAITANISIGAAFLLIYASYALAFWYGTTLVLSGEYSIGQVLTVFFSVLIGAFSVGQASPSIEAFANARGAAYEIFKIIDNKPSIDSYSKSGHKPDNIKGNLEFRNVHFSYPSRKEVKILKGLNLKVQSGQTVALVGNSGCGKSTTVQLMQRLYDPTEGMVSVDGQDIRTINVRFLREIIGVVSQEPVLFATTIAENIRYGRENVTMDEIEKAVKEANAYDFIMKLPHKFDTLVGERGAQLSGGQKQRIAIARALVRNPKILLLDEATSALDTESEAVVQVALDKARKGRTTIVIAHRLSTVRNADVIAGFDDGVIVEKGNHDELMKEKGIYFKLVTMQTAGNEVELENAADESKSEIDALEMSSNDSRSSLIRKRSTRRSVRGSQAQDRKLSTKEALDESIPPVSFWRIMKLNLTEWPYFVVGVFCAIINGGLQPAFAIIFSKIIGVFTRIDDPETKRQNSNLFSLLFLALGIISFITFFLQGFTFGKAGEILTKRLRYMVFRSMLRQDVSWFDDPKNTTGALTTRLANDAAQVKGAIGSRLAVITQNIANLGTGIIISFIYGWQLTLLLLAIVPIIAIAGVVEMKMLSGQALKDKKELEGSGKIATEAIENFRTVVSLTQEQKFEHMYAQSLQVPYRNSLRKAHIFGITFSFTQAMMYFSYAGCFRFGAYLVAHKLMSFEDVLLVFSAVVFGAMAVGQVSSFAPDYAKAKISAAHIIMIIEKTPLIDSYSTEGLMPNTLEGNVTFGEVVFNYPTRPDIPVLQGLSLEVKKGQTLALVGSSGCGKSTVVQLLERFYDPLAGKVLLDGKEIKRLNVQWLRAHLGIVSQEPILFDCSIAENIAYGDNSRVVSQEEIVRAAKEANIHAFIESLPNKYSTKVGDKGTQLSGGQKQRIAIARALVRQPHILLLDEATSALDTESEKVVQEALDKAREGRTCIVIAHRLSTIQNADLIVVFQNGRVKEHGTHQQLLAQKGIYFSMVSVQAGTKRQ
MEKK2wt confirm: raises or lowers MEK5 binding to wildtype human MEKK2, retest | AID 1892 | bead flow cytometry, Alexa488-MEK5 binding to MEKK2 WT; actives lie on both sides | binding response (% of control), % at 10 µM | hit rate 2.4% among 5,900 | shares compounds with MEKK3 PB1 HTS; in the data active = binding response below about 16% or above about 210%; inactive = in between
MEKK2mut-MEK5: signal of MEK5 binding to mutant human MEKK2, retest | shares compounds with MEKK3 PB1 HTS | AID 1893 | percent response, % at 10 µM | hit rate 2% among 5,900 | bead flow cytometry, Alexa488-MEK5 binding to MEKK2 mutant; in the data active = percent response mostly above about 71%, no sharp cut-off; inactive = mostly below about 38%;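 note: higher means compound restores mutant binding toward wildtype level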
MEKK3 confirm: confirmation of inhibitors of MEK5 binding to human MEKK3. shares compounds with MEKK3 PB1 HTS. bead flow cytometry, Alexa488-MEK5 binding to MEKK3; active compounds read low. binding response (% of control), % at 10 µM. hit rate 1.8% among 5,900. AID 1894;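 active = binding response below 72% of control, or above a set upper limit, though filed actives all read lower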;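 note: 100% = DMSO only wells and 0% = binding blocked by excess unlabeled MEK5; lower values mean stronger disruption of MEK5 binding to MEKK3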
* hit, by the source's call; . = not tested or not shown; + = active, no number; [ ] = remark or other dose. Only some compounds are listed: those with a hit (about 2.5% of all), similar ones and a draw of the others.

SMILES | Efflux pump mplx | ABCG2 block | MEKK3 PB1 HTS | MEKK2 WT-MEK5 | MEKK2mut PB1 HTS | ABCB1 block | MEKK2wt confirm | MEKK2mut-MEK5 | MEKK3 confirm
CCN(C(=O)c1cc2c(=O)[nH]c3ccc(C)cc3c2s1)c1ccc(F)cc1 | 0 | . | 129* | 113 | 25 | . | 95 | -2 | 95
Cc1ccc(N2CCN(C(=O)C3CCCN(c4ncnc5c4nc4n5CCCCC4)C3)CC2)c(C)c1 (centres undefined) | 0 | . | 100 | 100 | 2 | . | . | . | .
CC(=O)Nc1cc(NC(C)=O)ncn1 | 0 | . | 48*[inhibitor] | 57 | 9 | . | 99 | -6 | 100
O=C(Nc1ccccc1Br)c1cccc2ccccc12 | 0 | . | . | . | . | . | . | . | .
N/C(Cc1ccc([N+](=O)[O-])cc1)=N\OC(=O)Cc1ccc(Cl)cc1 | 1 | 2 | 71*[inhibitor] | 101 | 1 | 0 | 104 | 1 | 98
CCc1cccc(CC)c1NC(=S)N(CCN(C)C)C(C)c1cccnc1 (centres undefined) | 0 | -1 | 86 | 88 | -7 | 0 | . | . | .
CC(C)CC(=O)/C(=C/c1ccc(N(C)C)cc1)n1cncn1 | 0 | . | 69*[inhibitor] | 37*[inhibitor] | -9 | . | 104 | 0 | 102
COc1cc(CNCc2ccccc2)cc(Cl)c1OC | 0 | 7 | 100 | 99 | 0 | 2 | . | . | .
O=C(Nc1nc2ccccc2[nH]1)c1ccccc1 | 0 | 0 | 13*[inhibitor] | 21*[inhibitor] | -23 | 0 | 103 | 1 | 102
COc1ccc([C@@H]2CC=C(C(=O)O)[C@H](c3ccc(C)cc3)N2S(=O)(=O)c2ccccc2C)cc1 | 0 | . | . | . | . | . | . | . | .
CC(/C=N/Nc1ncc(C)c(=O)[nH]1)=C\c1ccccc1 | 0 | 5 | 140* | 123 | 5 | 0 | 98 | -3 | 102
O=C(O)Cc1sc(Nc2cccc3ccccc23)nc1-c1ccc(Cl)cc1 | 0 | . | 94 | 90 | -4 | . | . | . | .
CCN(C(=O)COC(=O)/C=C/c1cccc([N+](=O)[O-])c1)c1ccccc1 | 0 | 14 | . | . | . | 2 | . | . | .
COc1ccccc1NC(=O)c1cc(Sc2nncn2C)nc2ccccc12 | 0 | 3 | 102 | 100 | 2 | 1 | . | . | .
CCCC(C)NC(=O)COc1ccc(Sc2ccc(OCC(=O)NC(C)CCC)cc2)cc1 (centres undefined) | -1 | 20 | 137* | 104 | 0 | 2 | 100 | -3 | 96
NNC(=O)C1CC1c1ccccc1 (centres undefined) | 0 | 4 | 99 | 98 | 7 | 0 | . | . | .
Cc1ccc(Nc2nc(N)c3ccccc3n2)cc1C | 0 | . | 107 | 138* | 17 | . | 138 | 22 | 107
Cc1ccc(OCCC(=O)Nc2ccc(C)c(F)c2)cc1 | 0 | 1 | 100 | 102 | -5 | 0 | . | . | .
N#CCCSCc1ccc2oc(C(=O)O)cc2c1 | 0 | 3 | 2.0*[inhibitor] | 0.0*[inhibitor] | -45 | 1 | 109 | 9 | 109
CCN(CC(O)Cn1c2ccccc2c2ccccc21)S(=O)(=O)c1ccc(C)cc1 (centres undefined) | 0 | 1 | 125* | 122 | 5 | 0 | 108 | -2 | 101
CCCCCc1ccc(OCCCC[n+]2ccccc2)c(CCCCC)c1 | 0 | 10 | 105 | 164* | 28 | 0 | 158 | 25 | 111
COc1ccc(C(=O)Nc2nc3nccc(-c4ccccc4)n3n2)cc1 | 2 | 2 | 180* | 108 | 1 | 1 | 102 | 4 | 103
CSCCC(NC(=O)c1cccc(S(=O)(=O)N2CCOCC2)c1)C(=O)Nc1ccc(F)cc1 (centres undefined) | 0 | 48 | 97 | 100 | 1 | 1 | . | . | .
CCOc1cccc2sc(N(CCN(CC)CC)C(=O)c3ccc(S(=O)(=O)N4CCCC4)cc3)nc12 | 0 | . | 104 | 128 | 16 | . | . | . | .
O=C(O)COc1ccccc1/C=N/NC(=O)CSc1nc2ccccc2n1Cc1ccc(Cl)cc1 | 0 | . | 50*[inhibitor] | 57 | -28 | . | 103 | 6 | 106
SMILES | Efflux pump mplx | ABCG2 block | MEKK3 PB1 HTS | MEKK2 WT-MEK5 | MEKK2mut PB1 HTS | ABCB1 block | MEKK2wt confirm | MEKK2mut-MEK5 | MEKK3 confirm
CC(C(=O)Nc1sc2c(c1C(=O)NCC1CCCO1)CCC2)N1C(=O)c2ccccc2C1=O (centres undefined) | 0 | 38 | 99 | 97 | 1 | 6 | . | . | .
COc1ccc(-n2nc(C(=O)NCC(=O)N3CCCC3)c3ccccc3c2=O)cc1Cl | 0 | . | 104 | 104 | 3 | . | . | . | .
O=C(/C=C/c1cn(CC(O)CN2CCCCC2)c2ccccc12)c1ccccc1 (centres undefined) | . | . | 98 | 141* | 16 | . | 160 | 37 | 107
CCN1CCN(S(=O)(=O)c2ccc(Cl)c(C(=O)N(C)CCOc3ccc(Cl)cc3)c2)CC1 | 0 | . | . | . | . | . | . | . | .
O=C(c1cccc([N+](=O)[O-])c1)N1CCc2ccccc21 | 0 | . | 99 | 100 | 2 | . | . | . | .
O=C(CNC(=O)c1ccco1)NCc1ccc2c(c1)OCO2 | 0 | . | . | . | . | . | . | . | .
O=C(CNC(=O)c1cccc(Br)c1)N/N=C/c1cccs1 | 0 | . | 106 | 107 | 6 | . | . | . | .
Cc1ccc([N+](=O)[O-])cc1N(CC(=O)NC1CCCC1)S(C)(=O)=O | 0 | -1 | 73*[inhibitor] | 75 | -7 | -1 | 103 | -2 | 104
CCCN(C(=O)C1CCN(S(=O)(=O)c2ccc(OC)c(OC)c2)CC1)C1CCS(=O)(=O)C1 (centres undefined) | 0 | . | . | . | . | . | . | . | .
CCc1ccc(NS(=O)(=O)c2cccs2)cc1 | 0 | 1 | 114 | 88 | 39* | 0 | 96 | -7 | 99
Cc1ccc(C2OC34CCCCCC3C(C#N)(C(=N)O4)C2(C#N)C#N)cc1 (centres undefined) | 0 | 16 | 56*[inhibitor] | 88 | -2 | 1 | 99 | 1 | 103
O=c1c(C=NCc2cccnc2)c(C(F)(F)F)[nH]n1-c1nc2ccccc2s1 | 0 | 16 | 95 | . | 275* | 2 | 96 | -1 | 101
O=C(Cc1ccc(Br)cc1)NC1CCSC1=O (centres undefined) | 0 | 2 | 96 | 98 | -3 | 0 | . | . | .
COC(=O)c1ccnc(/C=N/O)c1 | 0 | 10 | 80*[inhibitor] | 85 | -10 | 1 | 96 | -6 | 102
